pIC50: −log10 of the molar value.
Experiments:
[1] = molecular target: T1, Melanin-concentrating hormone receptor 1 (Homo sapiens, UniProt Q99705); assay: Displacement of [125I]MCH from human recombinant MCH1R expressed on CHOK1 cell membrane; format: cell membranes, CHO-K1
Procedure, shortened: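 Competition binding with [125I]MCH on membranes of CHO-K1 cells expressing human recombinant MCH-1R. Inhibition of radioligand binding is measured. Values are means of n = 2.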

[2] = Metabolic stability in mouse liver microsomes after 30 mmins; format: ADME, Microsome; settings: read-out: Stability
Procedure, shortened: (§1)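 Hepatic microsomes (human or mouse) are incubated with compound for 30 min. The read-out is % of parent remaining. Values are means of n = 2.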

[3] = Metabolic stability in human liver microsomes after 30 mmins; format: ADME, Microsome; settings: read-out: Stability; procedure, shortened: as §1
Histamine H2 receptor = Histamine H2 receptor (Homo sapiens, UniProt P25021); assay: Inhibition of histamine H2 receptor
[4] = molecular target: T1, Melanin-concentrating hormone receptor 1; assay: Antagonistic activity against MCH1R expressed on CHOK1 cells assessed as intracellular calcium mobilization by FLIPR; format: functional, cell-based, CHO-K1
[5] = molecular target: T2, Muscarinic acetylcholine receptor M1 (Homo sapiens, UniProt P11229); assay: Inhibition of muscarinic M1 receptor
T2 sequence (P11229 whole entry): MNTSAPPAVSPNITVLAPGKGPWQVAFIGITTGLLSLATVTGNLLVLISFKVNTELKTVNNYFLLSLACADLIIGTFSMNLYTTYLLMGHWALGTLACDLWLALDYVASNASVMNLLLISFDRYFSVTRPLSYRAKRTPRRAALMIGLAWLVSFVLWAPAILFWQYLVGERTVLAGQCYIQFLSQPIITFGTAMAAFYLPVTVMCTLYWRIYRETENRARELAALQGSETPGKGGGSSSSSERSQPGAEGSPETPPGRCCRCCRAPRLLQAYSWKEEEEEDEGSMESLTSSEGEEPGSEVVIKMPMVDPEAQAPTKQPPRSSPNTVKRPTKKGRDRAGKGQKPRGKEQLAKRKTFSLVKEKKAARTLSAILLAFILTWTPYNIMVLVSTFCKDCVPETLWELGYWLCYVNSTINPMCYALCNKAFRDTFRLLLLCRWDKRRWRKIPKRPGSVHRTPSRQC

Histamine H1 receptor = Histamine H1 receptor (Homo sapiens, UniProt P35367); assay: Inhibition of histamine H1 receptor
Mu-type opioid receptor = Mu-type opioid receptor (Homo sapiens, UniProt P35372); assay: Inhibition of mu-type opioid receptor
[6] = molecular target: Delta-type opioid receptor (Homo sapiens, UniProt P41143); assay: Inhibition of delta-type opioid receptor
[7] = molecular target: Kappa-type opioid receptor (Homo sapiens, UniProt P41145); assay: Inhibition of kappa-type opioid receptor
[8] = Inhibition of adrenergic alpha1 receptor
Histamine H3 receptor = Histamine H3 receptor (Homo sapiens, UniProt Q9Y5N1); assay: Inhibition of histamine H3 receptor
Histamine H4 receptor = Histamine H4 receptor (Homo sapiens, UniProt Q9H3N8); assay: Inhibition of histamine H4 receptor
Adenosine receptor A2a = Adenosine receptor A2a (Homo sapiens, UniProt P29274); assay: Inhibition of adenosine receptor A2A
[9] = molecular target: Voltage-gated inwardly rectifying potassium channel KCNH2 (Homo sapiens, UniProt Q12809); assay: Inhibition of human ERG potassium channel 1
Voltage-gated inwardly rectifying potassium channel KCNH2, sequence (Q12809 whole entry): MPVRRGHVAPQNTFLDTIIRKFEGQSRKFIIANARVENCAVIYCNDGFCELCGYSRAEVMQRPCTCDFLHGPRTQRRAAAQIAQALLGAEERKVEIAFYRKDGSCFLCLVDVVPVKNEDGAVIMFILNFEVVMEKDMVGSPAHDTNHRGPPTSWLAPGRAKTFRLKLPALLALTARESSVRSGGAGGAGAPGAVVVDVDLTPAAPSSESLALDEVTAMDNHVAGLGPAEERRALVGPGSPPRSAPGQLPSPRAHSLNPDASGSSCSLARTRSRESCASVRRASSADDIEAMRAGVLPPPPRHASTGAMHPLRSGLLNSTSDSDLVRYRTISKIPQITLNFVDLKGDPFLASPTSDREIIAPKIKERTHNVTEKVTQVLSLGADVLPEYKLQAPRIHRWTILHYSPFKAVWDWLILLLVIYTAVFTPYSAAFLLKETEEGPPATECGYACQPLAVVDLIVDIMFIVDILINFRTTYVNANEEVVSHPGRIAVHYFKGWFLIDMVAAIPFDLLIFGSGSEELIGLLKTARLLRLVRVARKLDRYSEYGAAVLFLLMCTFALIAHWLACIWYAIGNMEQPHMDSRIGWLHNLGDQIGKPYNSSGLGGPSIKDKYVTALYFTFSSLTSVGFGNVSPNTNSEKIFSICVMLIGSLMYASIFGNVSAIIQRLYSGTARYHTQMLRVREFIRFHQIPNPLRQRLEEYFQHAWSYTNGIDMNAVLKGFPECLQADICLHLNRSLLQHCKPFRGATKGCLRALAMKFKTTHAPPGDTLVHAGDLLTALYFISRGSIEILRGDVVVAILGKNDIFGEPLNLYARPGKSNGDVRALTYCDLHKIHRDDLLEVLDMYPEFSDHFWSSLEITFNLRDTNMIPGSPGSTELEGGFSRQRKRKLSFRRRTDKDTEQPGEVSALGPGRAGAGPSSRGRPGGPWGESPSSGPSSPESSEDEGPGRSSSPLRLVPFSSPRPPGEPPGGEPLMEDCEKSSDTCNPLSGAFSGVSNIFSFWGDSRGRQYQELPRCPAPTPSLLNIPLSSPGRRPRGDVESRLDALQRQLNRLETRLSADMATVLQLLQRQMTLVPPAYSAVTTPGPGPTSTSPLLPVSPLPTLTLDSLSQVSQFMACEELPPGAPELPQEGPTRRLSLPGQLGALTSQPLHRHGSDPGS

T1 sequence (Q99705 whole entry): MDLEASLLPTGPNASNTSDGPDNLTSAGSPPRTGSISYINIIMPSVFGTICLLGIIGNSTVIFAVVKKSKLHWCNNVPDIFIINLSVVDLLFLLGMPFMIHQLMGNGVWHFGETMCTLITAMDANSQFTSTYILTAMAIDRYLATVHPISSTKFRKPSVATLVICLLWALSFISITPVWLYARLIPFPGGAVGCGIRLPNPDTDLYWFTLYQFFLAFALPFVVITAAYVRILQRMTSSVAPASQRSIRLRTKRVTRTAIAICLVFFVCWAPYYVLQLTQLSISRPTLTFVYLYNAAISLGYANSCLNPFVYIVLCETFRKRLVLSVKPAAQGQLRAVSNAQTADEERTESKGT
Mu-type opioid receptor, sequence (P35372 whole entry): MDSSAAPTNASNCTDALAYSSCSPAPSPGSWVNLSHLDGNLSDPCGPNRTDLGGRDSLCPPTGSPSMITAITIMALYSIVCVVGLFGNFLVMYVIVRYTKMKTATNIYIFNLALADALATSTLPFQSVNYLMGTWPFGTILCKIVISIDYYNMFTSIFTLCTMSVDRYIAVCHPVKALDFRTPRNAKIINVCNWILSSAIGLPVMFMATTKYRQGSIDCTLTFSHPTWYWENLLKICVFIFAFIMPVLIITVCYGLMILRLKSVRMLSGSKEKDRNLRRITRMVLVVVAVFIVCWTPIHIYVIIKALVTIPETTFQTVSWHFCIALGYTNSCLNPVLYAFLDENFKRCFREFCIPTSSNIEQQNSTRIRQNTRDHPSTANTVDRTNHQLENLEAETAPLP
Histamine H2 receptor, sequence (P25021 whole entry): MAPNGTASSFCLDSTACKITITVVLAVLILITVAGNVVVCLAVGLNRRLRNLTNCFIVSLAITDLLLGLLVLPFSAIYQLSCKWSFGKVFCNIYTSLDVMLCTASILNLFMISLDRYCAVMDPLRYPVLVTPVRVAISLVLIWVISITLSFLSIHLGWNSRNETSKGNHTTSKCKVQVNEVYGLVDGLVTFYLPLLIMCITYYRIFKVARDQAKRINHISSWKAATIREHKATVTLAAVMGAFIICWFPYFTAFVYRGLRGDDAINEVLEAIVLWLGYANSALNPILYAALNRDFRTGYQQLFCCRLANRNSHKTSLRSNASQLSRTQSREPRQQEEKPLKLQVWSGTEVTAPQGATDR
Histamine H3 receptor, sequence (Q9Y5N1 whole entry): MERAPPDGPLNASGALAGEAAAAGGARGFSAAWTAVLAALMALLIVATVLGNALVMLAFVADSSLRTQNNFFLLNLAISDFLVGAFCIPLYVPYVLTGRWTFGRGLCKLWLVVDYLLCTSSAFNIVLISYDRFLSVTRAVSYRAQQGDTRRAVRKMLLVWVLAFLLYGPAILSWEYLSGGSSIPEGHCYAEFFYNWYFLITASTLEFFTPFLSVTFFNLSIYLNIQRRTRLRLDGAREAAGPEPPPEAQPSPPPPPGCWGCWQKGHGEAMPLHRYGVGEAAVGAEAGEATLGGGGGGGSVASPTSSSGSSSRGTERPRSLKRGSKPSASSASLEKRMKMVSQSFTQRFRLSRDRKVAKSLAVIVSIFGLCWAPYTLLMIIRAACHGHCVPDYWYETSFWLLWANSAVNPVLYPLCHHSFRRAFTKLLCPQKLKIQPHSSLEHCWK
Kappa-type opioid receptor, sequence (P41145 whole entry): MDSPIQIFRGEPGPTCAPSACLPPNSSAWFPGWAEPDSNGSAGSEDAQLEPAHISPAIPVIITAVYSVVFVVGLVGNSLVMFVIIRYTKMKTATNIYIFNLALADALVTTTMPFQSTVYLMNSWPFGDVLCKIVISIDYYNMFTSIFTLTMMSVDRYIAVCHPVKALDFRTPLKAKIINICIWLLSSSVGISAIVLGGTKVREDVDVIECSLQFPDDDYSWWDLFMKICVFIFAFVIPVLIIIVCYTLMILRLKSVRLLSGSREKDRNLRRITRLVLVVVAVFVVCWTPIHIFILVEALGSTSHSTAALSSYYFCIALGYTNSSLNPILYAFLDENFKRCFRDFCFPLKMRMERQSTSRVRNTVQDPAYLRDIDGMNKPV
Adenosine receptor A2a, sequence (P29274 whole entry): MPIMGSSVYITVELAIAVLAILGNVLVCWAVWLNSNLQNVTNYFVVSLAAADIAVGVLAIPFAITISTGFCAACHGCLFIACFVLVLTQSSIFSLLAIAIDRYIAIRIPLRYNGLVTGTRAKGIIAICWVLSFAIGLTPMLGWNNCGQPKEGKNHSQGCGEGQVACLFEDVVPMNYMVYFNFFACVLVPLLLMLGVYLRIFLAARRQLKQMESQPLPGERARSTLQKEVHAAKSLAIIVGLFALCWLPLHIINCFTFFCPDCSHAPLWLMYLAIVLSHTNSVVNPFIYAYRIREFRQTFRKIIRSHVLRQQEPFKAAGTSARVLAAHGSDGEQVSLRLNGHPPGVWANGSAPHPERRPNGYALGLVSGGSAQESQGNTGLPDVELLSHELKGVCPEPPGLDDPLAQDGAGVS
Delta-type opioid receptor, sequence (P41143 whole entry): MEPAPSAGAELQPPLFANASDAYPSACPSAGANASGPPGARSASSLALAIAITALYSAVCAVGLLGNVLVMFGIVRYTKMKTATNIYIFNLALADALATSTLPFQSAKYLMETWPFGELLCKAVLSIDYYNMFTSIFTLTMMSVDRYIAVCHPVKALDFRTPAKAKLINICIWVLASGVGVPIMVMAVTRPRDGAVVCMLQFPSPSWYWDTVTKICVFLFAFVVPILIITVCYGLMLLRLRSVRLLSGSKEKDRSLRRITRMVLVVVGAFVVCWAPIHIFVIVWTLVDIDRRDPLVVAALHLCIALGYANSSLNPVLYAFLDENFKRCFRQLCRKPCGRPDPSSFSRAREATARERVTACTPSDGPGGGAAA
Histamine H1 receptor, sequence (P35367 whole entry): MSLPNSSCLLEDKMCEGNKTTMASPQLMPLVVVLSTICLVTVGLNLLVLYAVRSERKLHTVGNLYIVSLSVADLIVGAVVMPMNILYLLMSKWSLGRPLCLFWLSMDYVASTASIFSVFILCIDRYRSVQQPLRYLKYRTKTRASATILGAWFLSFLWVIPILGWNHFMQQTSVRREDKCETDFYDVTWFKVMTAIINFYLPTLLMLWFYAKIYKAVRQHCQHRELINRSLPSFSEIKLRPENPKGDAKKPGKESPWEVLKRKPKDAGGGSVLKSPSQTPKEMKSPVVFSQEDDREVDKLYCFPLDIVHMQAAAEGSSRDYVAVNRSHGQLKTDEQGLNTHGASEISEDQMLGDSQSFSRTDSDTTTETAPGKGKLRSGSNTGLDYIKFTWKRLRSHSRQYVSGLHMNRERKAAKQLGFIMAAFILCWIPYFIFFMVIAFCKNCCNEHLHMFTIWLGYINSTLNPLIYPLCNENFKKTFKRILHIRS

| pIC50 [1] | remaining at 30 min [2] [%] | remaining at 30 min [3] [%] | SMILES | also measured |
| --- | --- | --- | --- | --- |
| < 6.00 | – | – | O=c1cc(OCc2ccc(F)cc2)ccn1-c1ccc(CN2CCCC2)cc1 | – |
| 8.36 | 6 | 26 | CCCN(CC)Cc1ccc(CCn2ccc(OCc3ccc(F)cc3)cc2=O)cc1 | – |
| 7.54 | – | – | O=c1cc(OCc2ccc(F)cc2)ccn1Cc1cccc(OCCN2CCCC2)c1 | – |
| 8.28 | 1 | 4 | CCCN(Cc1ccc(CCn2ccc(OCc3ccc(F)cc3)cc2=O)cc1)C(C)C | – |
| 7.52 | – | – | O=c1cc(OCc2ccc(F)cc2)ccn1Cc1cccc(OCCCN2CCCC2)c1 | – |
| 8.27 | 0 | 0 | CCCN(CCOC)Cc1ccc(CCn2ccc(OCc3ccc(F)cc3)cc2=O)cc1 | – |
| < 6.00 | – | – | O=c1cc(OCc2ccc(F)cc2)ccn1CCc1ccc(N2CCCC2)cc1 | – |
| 7.96 | 0 | 0 | CCCN(CCF)Cc1ccc(CCn2ccc(OCc3ccc(F)cc3)cc2=O)cc1 | – |
| < 6.00 | – | – | O=c1cc(OCc2ccc(F)cc2)ccn1-c1cccc(OCCN2CCCC2)c1 | – |
| 8.25 | – | – | O=c1cc(OCc2ccc(F)cc2)ccn1-c1ccc(OCCN2CCCC2)cc1 | – |
| – | 62 | 85 | CCCNCc1ccc(CCn2ccc(OCc3ccc(F)cc3)cc2=O)cc1 | pIC50 (Histamine H2 receptor): < 5.30; pIC50 [4]: 7.70; pIC50 [5]: < 5.30; pIC50 (Histamine H1 receptor): < 5.30; pIC50 (Mu-type opioid receptor): < 5.30; pIC50 [6]: < 5.30; pIC50 [7]: < 5.30; pIC50 [8]: < 5.30; pIC50 (Histamine H3 receptor): < 5.30; pIC50 (Histamine H4 receptor): < 5.30; pIC50 (Adenosine receptor A2a): < 5.30 |
| 7.47 | 74 | 72 | CCCNCc1ccc(COn2ccc(OCc3ccc(F)cc3)cc2=O)cc1 | – |
| 8.46 | 22 | 58 | CCCN(C)Cc1ccc(CCn2ccc(OCc3ccc(F)cc3)cc2=O)cc1 | – |
| 8.46 | 1 | 1 | CCCN(Cc1ccc(CCn2ccc(OCc3ccc(F)cc3)cc2=O)cc1)C1CCCC1 | – |
| 8.31 | 0 | 0 | CCCN(Cc1ccc(CCn2ccc(OCc3ccc(F)cc3)cc2=O)cc1)CC(C)C | – |
| 8.48 | 1 | 1 | CCCN(CCC)Cc1ccc(CCn2ccc(OCc3ccc(F)cc3)cc2=O)cc1 | – |
| 8.15 | 93 | 91 | CCCNCc1ccc(CCn2ccc(OCc3ccc(F)cc3)cc2=O)nc1 | pIC50 (Histamine H2 receptor): < 5.30; pIC50 [4]: 7.57; pIC50 [5]: < 5.30; pIC50 (Histamine H1 receptor): < 5.30; pIC50 (Mu-type opioid receptor): < 5.30; pIC50 [6]: < 5.30; pIC50 [7]: < 5.30; pIC50 [8]: < 5.30; pIC50 (Histamine H3 receptor): < 5.30; pIC50 [9]: 5.29; pIC50 (Histamine H4 receptor): < 5.30; pIC50 (Adenosine receptor A2a): < 5.30 |
| – | 26 | 54 | CCN(CC)Cc1ccc(CCn2ccc(OCc3ccc(F)cc3)cc2=O)cc1 | – |
| 8.30 | 39 | 60 | O=c1cc(OCc2ccc(F)cc2)ccn1CCc1ccc(CN2CCCC2)cc1 | – |
| 7.96 | 76 | 87 | CCCNCc1ccc(CCn2ccc(OCc3ccc(F)cc3)cc2=O)cn1 | – |
